ChEMBL document CHEMBL3774372, “Design, physico-chemical properties and biological evaluation of some new N-[(phenoxy)alkyl]- and N-{2-[2-(phenoxy)ethoxy]ethyl}aminoalkanols as anticonvulsant agents” (Bioorg Med Chem, 2016)
Active and inactive are the calls of the source.

Columns and labels:
Rattus norvegicus [1] = assay: Anticonvulsant activity in rat assessed as protection against maximal electric shock-induced seizures at 30 mg/kg, po measured after 0.5 hrs; assay type: functional, organism-based
In short: (§1)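 Rats dosed ip or orally as 0.5% methylcellulose suspension; maximal electroshock at listed time. Protection = abolition of hindlimb tonic extension; 4 rats per group, scored protected/tested.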

Rattus norvegicus [2] = assay: Anticonvulsant activity in rat assessed as protection against maximal electric shock-induced seizures at 30 mg/kg, po measured after 1 hr; assay type: functional, organism-based; in short: as §1
Mus musculus [3] = assay: Anticonvulsant activity in mouse assessed as protection against maximal electric shock-induced seizures at 3 mg/kg, ip measured after 0.5 hrs; assay type: functional, organism-based
In short: (§2)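 Mice dosed ip with suspension in 0.5% methylcellulose; maximal electroshock applied at the listed time after dosing. Protection = abolition of hindlimb tonic extension component of seizure; reported as animals protected/animals tested.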

Rattus norvegicus [4] = assay: Anticonvulsant activity in rat assessed as protection against maximal electric shock-induced seizures at 30 mg/kg, po measured after 2 hrs; assay type: functional, organism-based; in short: as §1
Rattus norvegicus [5] = assay: Anticonvulsant activity in rat assessed as protection against maximal electric shock-induced seizures at 30 mg/kg, po measured after 4 hrs; assay type: functional, organism-based; in short: as §1
Rattus norvegicus [6] = assay: Neurotoxicity in rat at 30 mg/kg, po after […] by rotarod test; assay type: toxicity, organism-based; details: in vivo
Rattus norvegicus [7] = assay: Neurotoxicity in rat at 30 mg/kg, po after 0.5 hrs by rotarod test; assay type: toxicity, organism-based; details: in vivo
Rattus norvegicus [8] = assay: Neurotoxicity in rat at 30 mg/kg, po after 1 hr by rotarod test; assay type: toxicity, organism-based; details: in vivo
Rattus norvegicus [9] = assay: Neurotoxicity in rat at 30 mg/kg, po after 2 hrs by rotarod test; assay type: toxicity, organism-based; details: in vivo
Rattus norvegicus [10] = assay: Neurotoxicity in rat at 30 mg/kg, po after 4 hrs by rotarod test; assay type: toxicity, organism-based; details: in vivo
Mus musculus [11] = assay: Anticonvulsant activity in mouse assessed as protection against maximal electric shock-induced seizures at 10 mg/kg, ip measured after 0.5 hrs; assay type: functional, organism-based; in short: as §2
Mus musculus [12] = assay: Anticonvulsant activity in mouse assessed as protection against maximal electric shock-induced seizures at 30 mg/kg, ip measured after 0.5 hrs; assay type: functional, organism-based; in short: as §2
Mus musculus [13] = assay: Anticonvulsant activity in mouse assessed as protection against maximal electric shock-induced seizures at 30 mg/kg, ip measured after 4 hrs; assay type: functional, organism-based; in short: as §2
Mus musculus [14] = assay: Neurotoxicity in mouse at 10 mg/kg, ip after 0.5 hrs by rotarod test; assay type: toxicity, organism-based; details: in vivo
In short: (§3)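 Mice were dosed ip with compound suspended in 0.5% methylcellulose. Rotarod: a 1 in. knurled rod turning at 6 rpm. Neurotoxicity was scored as failure to stay on the rod for at least 1 min in each of three trials. Results are given as the number of animals affected out of the number tested.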

Mus musculus [15] = assay: Neurotoxicity in mouse at 3 mg/kg, ip after 0.5 hrs by rotarod test; assay type: toxicity, organism-based; details: in vivo; in short: as §3
Mus musculus [16] = assay: Anticonvulsant activity in mouse assessed as protection against subcutaneous pentylenetetrazol-induced seizures at 30 mg/kg, ip measured after 0.5 hrs; assay type: functional, organism-based
In short: (§4)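 Mice dosed ip as 0.5% methylcellulose suspension; pentylenetetrazole 85 mg/kg in 0.9% NaCl injected subcutaneously into posterior midline, animals watched at least 30 min. Protection = no threshold seizure (single clonic spasm episode lasting ≥5 s); scored protected/tested.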

Mus musculus [17] = assay: Anticonvulsant activity in mouse assessed as protection against subcutaneous pentylenetetrazol-induced seizures at 30 mg/kg, ip measured after 4 hrs; assay type: functional, organism-based; in short: as §4
Mus musculus [18] = assay: Neurotoxicity in mouse at 30 mg/kg, ip after 0.5 hrs by rotarod test; assay type: toxicity, organism-based; details: in vivo; in short: as §3
Mus musculus [19] = assay: Neurotoxicity in mouse at 30 mg/kg, ip after 4 hrs by rotarod test; assay type: toxicity, organism-based; details: in vivo; in short: as §3
Mus musculus [20] = assay: Neurotoxicity in mouse at 100 mg/kg, ip after 0.5 hrs by rotarod test; assay type: toxicity, organism-based; details: in vivo; in short: as §3
Mus musculus [21] = assay: Neurotoxicity in mouse at 300 mg/kg, ip after 0.5 hrs by rotarod test; assay type: toxicity, organism-based; details: in vivo; in short: as §3
Rattus norvegicus [22] = assay: Anticonvulsant activity in rat assessed as protection against maximal electric shock-induced seizures at 30 mg/kg, po measured after […]; assay type: functional, organism-based
Vibrio harveyi [23] = assay: Mutagenicity in Vibrio harveyi BB7 assessed as number of colonies after 48 hrs (reference value: 13 to 14 no_unit); assay type: ADME, organism-based; details: in vivo
In short: (§5)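 Vibrio harveyi mutagenicity test: test compound was added to exponentially growing cultures (A600 = 0.1, 30 °C) and grown to OD600 0.3–0.4. Then 5 × 10^6 cells were plated on BOSS agar with neomycin (final 100 µg/mL) and incubated 48 h at 30 °C. Neomycin-resistant colonies were counted. Triplicate; controls were water, DMSO and NQNO 40 ng/mL.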

Vibrio harveyi [24] = assay: Mutagenicity in Vibrio harveyi BB7X assessed as number of colonies after 48 hrs (reference value: 15 to 16 no_unit); assay type: ADME, organism-based; details: in vivo; in short: as §5
Vibrio harveyi [25] = assay: Mutagenicity in Vibrio harveyi BB7M assessed as number of colonies after 48 hrs (reference value: 13 to 14 no_unit); assay type: ADME, organism-based; details: in vivo; in short: as §5
Vibrio harveyi [26] = assay: Mutagenicity in Vibrio harveyi BB7XM assessed as number of colonies after 48 hrs (reference value: 14 no_unit); assay type: ADME, organism-based; details: in vivo; in short: as §5
Vibrio harveyi [27] = assay: Antimutagenic activity against Vibrio harveyi BB7 assessed as inhibition of NQNO-induced mutagenicity after 48 hrs; assay type: functional
In short: (§6)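 V. harveyi cultures grown exponentially to A600 0.1 at 30 °C, exposed to test compound for 15 min, then to NQNO, and grown on to A600 0.3–0.4. 5 × 10⁶ cells plated on BOSS agar with neomycin (100, final). Neomycin-resistant colonies counted after 48 h at 30 °C. Result given as % inhibition of NQNO mutagenicity; three independent repeats.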

Vibrio harveyi [28] = assay: Antimutagenic activity against Vibrio harveyi BB7X assessed as inhibition of NQNO-induced mutagenicity after 48 hrs; assay type: functional; in short: as §6
Vibrio harveyi [29] = assay: Antimutagenic activity against Vibrio harveyi BB7M assessed as inhibition of NQNO-induced mutagenicity after 48 hrs; assay type: functional; in short: as §6
Vibrio harveyi [30] = assay: Antimutagenic activity against Vibrio harveyi BB7XM assessed as inhibition of NQNO-induced mutagenicity after 48 hrs; assay type: functional; in short: as §6
[31] = […] from rat cerebral cortex Sodium channel site 2; assay type: tissue-based
[32] = […] from rat cerebral cortex GABA-gated chloride channel; assay type: tissue-based

Structure (SMILES): CC[C@@H](CO)NCCOCCOc1c(C)cccc1C
- Activity (Rattus norvegicus [1]): inactive
- Activity (Rattus norvegicus [2]): inactive
- Activity (Mus musculus [3]): inactive
- Activity (Rattus norvegicus [4]): inactive
- Activity (Rattus norvegicus [5]): inactive
- Activity (Rattus norvegicus [6]): Non-toxic
- Activity (Rattus norvegicus [7]): Non-toxic
- Activity (Rattus norvegicus [8]): Non-toxic
- Activity (Rattus norvegicus [9]): Non-toxic
- Activity (Rattus norvegicus [10]): Non-toxic
- Activity (Mus musculus [11]): inactive
- Activity (Mus musculus [12]): Active
- Activity (Mus musculus [13]): inactive
- Activity (Mus musculus [14]): Non-toxic
- Activity (Mus musculus [15]): Non-toxic
- Activity (Mus musculus [16]): inactive
- Activity (Mus musculus [17]): inactive
- Activity (Mus musculus [18]): Non-toxic
- Activity (Mus musculus [19]): Non-toxic
- Activity (Mus musculus [20]): Toxic
- Activity (Mus musculus [21]): Toxic
- Activity (Rattus norvegicus [22]): inactive
- Activity (Vibrio harveyi [23]): 28
- Activity (Vibrio harveyi [24]): 27
- Activity (Vibrio harveyi [25]): 26
- Activity (Vibrio harveyi [26]): 22
- inhibition (INH) (Vibrio harveyi [27]): 88%
- inhibition (INH) (Vibrio harveyi [28]): 22%
- inhibition (INH) (Vibrio harveyi [29]): 52%
- inhibition (INH) (Vibrio harveyi [30]): 15%

Structure (SMILES): COc1ccc(C(=O)O[C@H]2CC[C@@]3(C)[C@@H]4CC[C@H]5[C@]6(O)C[C@H](O)[C@@]7(O)[C@@H](CN8C[C@@H](C)CC[C@H]8[C@@]7(C)O)[C@]6(O)C[C@@]53O[C@]24O)cc1OC [VERATRIDINE]
- IC50 [31]: 4000 nM

Structure (SMILES): C=C(C)[C@@H]1[C@H]2OC(=O)[C@@H]1[C@]1(O)C[C@H]3O[C@]34C(=O)O[C@H]2[C@]14C [PICROTOXININ]
- IC50 [32]: 77 nM
